Here are results for 19 molecules from ChEMBL document CHEMBL3098044, “Inhibition of carbonic anhydrases from the extremophilic bacteria Sulfurihydrogenibium yellostonense (SspCA) and S. azorense (SazCA) with a new series of sulfonamides incorporating aroylhydrazone-, [1,2,4]triazolo[3,4-b][1,3,4]thiadiazinyl- or 2-(cyanophenylmethylene)-1,3,4-thiadiazol-3(2H)-yl …” (Bioorg Med Chem, 2014).

The nature of experiment [1]: Inhibition of Sulfurihydrogenibium yellowstonense YO3AOP1 carbonic anhydrase preincubated for 15 mins by stopped-flow CO2 hydration assay. Summed up:
(§1)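 Initial rates of CA-catalysed CO2 hydration followed for 10–100 s with phenol red (0.2 mM) read at 557 nm, in 10–20 mM Hepes pH 7.5 with 20 mM Na2SO4 for ionic strength. CO2 1.7–17 mM. Inhibitors in water at 0.01 mM stock, diluted down to 0.01 nM. Enzyme and inhibitor preincubated at room temperature. Uncatalysed rates subtracted. Ki from non-linear least squares and Cheng–Prusoff, mean of at least three determinations.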

A short description of experiment [2]: Inhibition of Sulfurihydrogenibium azorense alpha-carbonic anhydrase preincubated for 15 mins by stopped-flow CO2 hydration assay. Summed up:
as §1

`CC(=O)C1=NN(c2ccc(S(N)(=O)=O)cc2)C(=C(C#N)C#N)S1`: the Ki – broadly, a measure of affinity in units of concentration, obtained from inhibition or displacement – in experiment [1] amounted to 89.1 nM; in experiment [2], 116 nM.
The matching figures for `COc1ccc(C(=O)N/N=C(C)/C(Cl)=N/Nc2ccc(S(N)(=O)=O)cc2)cc1`: 45.2 nM and 21.2 nM.
Regarding `CC(=N\NC(=O)c1cccs1)/C(Cl)=N/Nc1ccc(S(N)(=O)=O)cc1`, the Ki came to 6.4 nM in experiment [1] and 14.9 nM in experiment [2].
In the case of `CC(=N\NC(=O)c1ccccc1)/C(=N/Nc1ccc(S(N)(=O)=O)cc1)N1CCCCC1`, the inhibition constant (Ki) is 21.9 nM in experiment [1] and 13.5 nM in experiment [2].
For the molecule `CC(=N\NC(=O)c1ccc(Cl)cc1)/C(=N/Nc1ccc(S(N)(=O)=O)cc1)N1CCCCC1`, the Ki was 80.6 nM in experiment [1] and 8.1 nM in experiment [2].
Regarding `COc1ccc(C(=O)N/N=C(C)/C(=N/Nc2ccc(S(N)(=O)=O)cc2)N2CCCCC2)cc1`, the results for the Ki in experiment [1] and in experiment [2] were 62.8 nM and 4 nM, respectively.
`CC(=N\NC(=O)c1cccs1)/C(=N/Nc1ccc(S(N)(=O)=O)cc1)N1CCCCC1`: the Ki in experiment [1] came out at 20.5 nM; in experiment [2], 0.77 nM.
Consider `CC(=N\NC(=O)c1ccccc1)/C(=N/Nc1ccc(S(N)(=O)=O)cc1)S(=O)(=O)c1ccccc1`, for which the results for the Ki in experiment [1] and in experiment [2] were 42.9 nM and 94.5 nM, respectively.
Turning to `CC(=N\NC(=O)c1ccc(Cl)cc1)/C(=N/Nc1ccc(S(N)(=O)=O)cc1)S(=O)(=O)c1ccccc1`, the Ki in experiment [1] worked out at 68.3 nM; in experiment [2] it was 59.1 nM.
Take `COc1ccc(C(=O)N/N=C(C)/C(=N/Nc2ccc(S(N)(=O)=O)cc2)S(=O)(=O)c2ccccc2)cc1`: the Ki came out at 78.2 nM in experiment [1] and 169 nM in experiment [2].
Regarding `CC(=N\NC(=O)c1cccs1)/C(=N/Nc1ccc(S(N)(=O)=O)cc1)S(=O)(=O)c1ccccc1`, the Ki in experiment [1] stood at 74.5 nM; in experiment [2], 21.9 nM.
Regarding `Cc1nn2c(C)nnc2s/c1=N/Nc1ccc(S(N)(=O)=O)cc1`, the figures for the Ki in experiment [1] and in experiment [2] were 28.3 nM and 18.3 nM, respectively.
`Cc1nn2c(-c3ccccc3)nnc2s/c1=N/Nc1ccc(S(N)(=O)=O)cc1`: the inhibition constant (Ki) in experiment [1] came to 47.9 nM; in experiment [2] it was 9.7 nM.
For `CCOC(=O)/C(C#N)=C1\SC(C(C)=O)=NN1c1ccc(S(N)(=O)=O)cc1` the same measures were 38.7 nM and 193 nM.
For `CC(=O)C1=NN(c2ccc(S(N)(=O)=O)cc2)/C(=C(\C#N)C(=O)c2ccccc2)S1`, the values for the Ki in experiment [1] and in experiment [2] were 76.8 nM and 234 nM, respectively.
Consider `CC(=O)C1=NN(c2ccc(S(N)(=O)=O)cc2)/C(=C(\C#N)C(=O)Nc2ccc(S(N)(=O)=O)cc2)S1`, for which the Ki worked out at 71 nM in experiment [1] and 101 nM in experiment [2].
As to `CC(=N\NC(=O)c1ccccc1)/C(Cl)=N/Nc1ccc(S(N)(=O)=O)cc1`, the results for the Ki in experiment [1] and in experiment [2] were 6.2 nM and 24.3 nM, respectively.
For the molecule `CC(=N\NC(=O)c1ccc(Cl)cc1)/C(Cl)=N/Nc1ccc(S(N)(=O)=O)cc1`, the Ki in experiment [1] worked out at 51.1 nM; in experiment [2], 18.5 nM.
Consider `CC(=O)Nc1nnc(S(N)(=O)=O)s1` [ACETAZOLAMIDE], for which the Ki was […] in experiment [1] and 0.9 nM in experiment [2].
